System: HEK-293T
Experiment: Multiplex assay against HEK293T;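 for Population Tubulin-Different-Phenotype (%): share of the cells with healthy nuclei that show this phenotype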
Type: toxicity, cell-based
Conditions: human
Procedure, shortened: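 Imaging took place on a CQ1 microscope at 37°C and 5% CO2 once compound had been added to live cells stained at seeding with Hoechst33342, BioTracker Green Microtubule Cytoskeleton Dye, MitoTracker Red and Annexin V Alexa Fluor 680. CellPathfinder machine-learning gating classed cells as Hoechst high-intensity objects or normal cells, classed normal cells as having healthy, pyknosed or fragmented nuclei, and classed pyknosed cells as mitotic or apoptotic. Tubulin, mitochondrial-mass and membrane-permeability phenotypes are per cents of the healthy-nucleus cells.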

[1] = 12 h, 1 µM, compound concentration 1 uM, replicate 1
[2] = 12 h, 1 µM, compound concentration 1 uM, replicate 2
[3] = 12 h, 10 µM, compound concentration 10 uM, replicate 1
[4] = 12 h, 10 µM, compound concentration 10 uM, replicate 2
[5] = 24 h, 1 µM, compound concentration 1 uM, replicate 1
[6] = 24 h, 1 µM, compound concentration 1 uM, replicate 2
[7] = 24 h, 10 µM, compound concentration 10 uM, replicate 1
[8] = 24 h, 10 µM, compound concentration 10 uM, replicate 2
[9] = 48 h, 1 µM, compound concentration 1 uM, replicate 1
[10] = 48 h, 1 µM, compound concentration 1 uM, replicate 2
[11] = 48 h, 10 µM, compound concentration 10 uM, replicate 1
[12] = 48 h, 10 µM, compound concentration 10 uM, replicate 2

CNc1nc(NCc2ccc(NS(C)(=O)=O)cc2Cl)cc(-c2ccccn2)n1
Population Apoptotic (%) [1]: 52% | Population Fragmented Nuclei (%) [1]: 18% | Population Healthy Nuclei (%) [1]: 36% | Population Hoechst High Intensity Objects (%) [1]: 17% | Population Membrane Permeable-Phenotype (%) [1]: 3% | Population Mitochondria Different-Phenotype (%) [1]: 75% | Population Mitotic Cells (%) [1]: 48% | Population Normal (%) [1]: 82% | Population Pyknosed Nuclei (%) [1]: 44% | Population Tubulin-Different-Phenotype (%) [1]: 38% | Total Cell Count [1]: 203 | Population Apoptotic (%) [2]: 14% | Population Fragmented Nuclei (%) [2]: 6% | Population Healthy Nuclei (%) [2]: 43% | Population Hoechst High Intensity Objects (%) [2]: 2% | Population Membrane Permeable-Phenotype (%) [2]: 6% | Population Mitochondria Different-Phenotype (%) [2]: 18% | Population Mitotic Cells (%) [2]: 85% | Population Normal (%) [2]: 97% | Population Pyknosed Nuclei (%) [2]: 50% | Population Tubulin-Different-Phenotype (%) [2]: 23% | Total Cell Count [2]: 273 | Population Apoptotic (%) [3]: 60% | Population Fragmented Nuclei (%) [3]: 9% | Population Healthy Nuclei (%) [3]: 25% | Population Hoechst High Intensity Objects (%) [3]: 14% | Population Mitochondria Different-Phenotype (%) [3]: 95% | Population Mitotic Cells (%) [3]: 39% | Population Normal (%) [3]: 85% | Population Pyknosed Nuclei (%) [3]: 65% | Population Tubulin-Different-Phenotype (%) [3]: 92% | Total Cell Count [3]: 190 | Population Apoptotic (%) [4]: 25% | Population Fragmented Nuclei (%) [4]: 4% | Population Healthy Nuclei (%) [4]: 18% | Population Hoechst High Intensity Objects (%) [4]: 4% | Population Membrane Permeable-Phenotype (%) [4]: 0% | Population Mitochondria Different-Phenotype (%) [4]: 50% | Population Mitotic Cells (%) [4]: 74% | Population Normal (%) [4]: 95% | Population Pyknosed Nuclei (%) [4]: 76% | Population Tubulin-Different-Phenotype (%) [4]: 73% | Total Cell Count [4]: 189 | Population Apoptotic (%) [5]: 55% | Population Fragmented Nuclei (%) [5]: 16% | Population Healthy Nuclei (%) [5]: 52% | Population Hoechst High Intensity Objects (%) [5]: 18% | Population Membrane Permeable-Phenotype (%) [5]: 0% | Population Mitochondria Different-Phenotype (%) [5]: 50% | Population Mitotic Cells (%) [5]: 45% | Population Normal (%) [5]: 81% | Population Pyknosed Nuclei (%) [5]: 31% | Population Tubulin-Different-Phenotype (%) [5]: 25% | Total Cell Count [5]: 234 | Population Apoptotic (%) [6]: 16% | Population Fragmented Nuclei (%) [6]: 4% | Population Healthy Nuclei (%) [6]: 57% | Population Hoechst High Intensity Objects (%) [6]: 5% | Population Membrane Permeable-Phenotype (%) [6]: 7% | Population Mitochondria Different-Phenotype (%) [6]: 14% | Population Mitotic Cells (%) [6]: 83% | Population Normal (%) [6]: 94% | Population Pyknosed Nuclei (%) [6]: 37% | Population Tubulin-Different-Phenotype (%) [6]: 31% | Total Cell Count [6]: 355 | Population Apoptotic (%) [7]: 63% | Population Fragmented Nuclei (%) [7]: 10% | Population Healthy Nuclei (%) [7]: 29% | Population Hoechst High Intensity Objects (%) [7]: 14% | Population Membrane Permeable-Phenotype (%) [7]: 0% | Population Mitochondria Different-Phenotype (%) [7]: 95% | Population Mitotic Cells (%) [7]: 36% | Population Normal (%) [7]: 85% | Population Pyknosed Nuclei (%) [7]: 60% | Population Tubulin-Different-Phenotype (%) [7]: 87% | Total Cell Count [7]: 193 | Population Apoptotic (%) [8]: 34% | Population Fragmented Nuclei (%) [8]: 3% | Population Healthy Nuclei (%) [8]: 25% | Population Hoechst High Intensity Objects (%) [8]: 6% | Population Mitochondria Different-Phenotype (%) [8]: 88% | Population Mitotic Cells (%) [8]: 65% | Population Normal (%) [8]: 93% | Population Pyknosed Nuclei (%) [8]: 71% | Population Tubulin-Different-Phenotype (%) [8]: 95% | Total Cell Count [8]: 177 | Population Apoptotic (%) [9]: 47% | Population Fragmented Nuclei (%) [9]: 15% | Population Healthy Nuclei (%) [9]: 64% | Population Hoechst High Intensity Objects (%) [9]: 8% | Population Membrane Permeable-Phenotype (%) [9]: 2% | Population Mitochondria Different-Phenotype (%) [9]: 24% | Population Mitotic Cells (%) [9]: 52% | Population Normal (%) [9]: 91% | Population Pyknosed Nuclei (%) [9]: 19% | Population Tubulin-Different-Phenotype (%) [9]: 18% | Total Cell Count [9]: 336 | Population Apoptotic (%) [10]: 14% | Population Fragmented Nuclei (%) [10]: 5% | Population Healthy Nuclei (%) [10]: 76% | Population Hoechst High Intensity Objects (%) [10]: 3% | Population Membrane Permeable-Phenotype (%) [10]: 5% | Population Mitochondria Different-Phenotype (%) [10]: 7% | Population Mitotic Cells (%) [10]: 85% | Population Normal (%) [10]: 96% | Population Pyknosed Nuclei (%) [10]: 18% | Population Tubulin-Different-Phenotype (%) [10]: 26% | Total Cell Count [10]: 601 | Population Apoptotic (%) [11]: 74% | Population Fragmented Nuclei (%) [11]: 15% | Population Healthy Nuclei (%) [11]: 29% | Population Hoechst High Intensity Objects (%) [11]: 16% | Population Membrane Permeable-Phenotype (%) [11]: 2% | Population Mitochondria Different-Phenotype (%) [11]: 85% | Population Mitotic Cells (%) [11]: 25% | Population Normal (%) [11]: 83% | Population Pyknosed Nuclei (%) [11]: 54% | Population Tubulin-Different-Phenotype (%) [11]: 93% | Total Cell Count [11]: 189 | Population Apoptotic (%) [12]: 61% | Population Fragmented Nuclei (%) [12]: 5% | Population Healthy Nuclei (%) [12]: 26% | Population Hoechst High Intensity Objects (%) [12]: 5% | Population Membrane Permeable-Phenotype (%) [12]: 7% | Population Mitochondria Different-Phenotype (%) [12]: 76% | Population Mitotic Cells (%) [12]: 38% | Population Normal (%) [12]: 94% | Population Pyknosed Nuclei (%) [12]: 67% | Population Tubulin-Different-Phenotype (%) [12]: 82% | Total Cell Count [12]: 202

From ChEMBL document CHEMBL4689842, “EUbOPEN Chemogenomics Library wave 1” (2021)
